Data: ChEMBL document CHEMBL3046857, “Novel inhibitors of the mitochondrial respiratory chain: oximes and pyrrolines isolated from Penicillium brevicompactum and synthetic analogues” (J Agric Food Chem, 2005)

Experiments:
[1] = molecular target: T1, NADH-ubiquinone oxidoreductase chain 1 (Bos taurus, UniProt P03887); test: Inhibition of Bos taurus (beef) heart NAD1 assessed as NADH oxidase activity
Method in brief: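 Beef heart submitochondrial particles, diluted to 0.5 mg/mL in 250 mM sucrose/10 mM Tris-HCl pH 7.4 and pre-activated with 300 µM NADH; then diluted to 6 µg/mL in 50 mM potassium phosphate pH 7.4, 1 mM EDTA, 22 °C. Compounds (ethanol stocks) preincubated with particles 5 min on ice. Aerobic oxidation of 75 µM NADH followed at 340 nm; three experiments; IC50.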

[2] = molecular target: T1, NADH-ubiquinone oxidoreductase chain 1; test: Inhibition of Bos taurus (beef) heart NAD1 assessed as NADH-ubiquinone oxidoreductase activity
Method in brief: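 Complex I specific activity in NADH-activated beef heart submitochondrial particles (6 µg/mL; 50 mM potassium phosphate pH 7.4, 1 mM EDTA, 22 °C). Compound preincubated 5 min on ice. 75 µM NADH with 30 µM decylubiquinone as acceptor, plus 2 µM antimycin and 2 mM KCN to block downstream steps. NADH oxidation rate read at 340 nm; three assays; IC50.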

T1 sequence (P03887 whole entry): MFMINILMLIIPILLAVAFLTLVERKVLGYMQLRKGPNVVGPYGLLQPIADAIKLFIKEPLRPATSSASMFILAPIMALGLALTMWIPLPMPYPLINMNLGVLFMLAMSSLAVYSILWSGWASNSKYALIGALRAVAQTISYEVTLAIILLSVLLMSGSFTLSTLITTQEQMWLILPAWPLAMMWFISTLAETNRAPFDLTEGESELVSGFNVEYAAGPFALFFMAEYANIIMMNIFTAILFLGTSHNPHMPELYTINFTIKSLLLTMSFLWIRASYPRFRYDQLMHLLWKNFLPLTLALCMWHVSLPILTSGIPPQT

| SMILES | IC50 ([1]; read-out: IC50) | IC50 [2] | IC50 [1] |
| --- | --- | --- | --- |
| CCC(=O)C(C)C(=O)c1ccc[nH]1 (stereo not drawn) | – | – | Not Active |
| CC1=C(C(C)c2cccc(Oc3ccccc3)c2)OC2/C(=N/O)CCN2C1=O (stereo not drawn) | 0.92 µM | 3.44 µM | – |
| CCCCCCCC1=C(C)C(=O)N2CC/C(=N\O)C2O1 (stereo not drawn) | 0.27 µM | 1.52 µM | – |
| C/C=C/CCCCC1=C(C)C(=O)N2CC/C(=N\O)C2O1 (stereo not drawn) | – | – | Not Active |
| CCCCCCCC(=O)C(C)C(=O)N1C=CCC1 (stereo not drawn) | 4.55 µM | – | – |
| C/C=C/CCCCC(=O)C(C)C(=O)N1C=CCC1 (stereo not drawn) | – | – | Not Active |
| CC1=C(C(C)c2cccc(Oc3ccccc3)c2)OC2C(O)CCN2C1=O (single isomer, unassigned; diastereomer 1) | 5.48 µM | 14.3 µM | – |
| CC(C(=O)C(C)c1cccc(Oc2ccccc2)c1)C(=O)N1C=CCC1 (single isomer, unassigned; diastereomer 1) | 3.92 µM | 6.57 µM | – |
| CC(C(=O)C(C)c1cccc(Oc2ccccc2)c1)C(=O)N1CC[C@H](O)C1 (single isomer, unassigned; diastereomer 1) | 41.5 µM | – | – |
| CC1=C(C(C)c2cccc(Oc3ccccc3)c2)OC2C(O)CCN2C1=O (single isomer, unassigned; diastereomer 2) | 3.13 µM | 11.9 µM | – |
| CC(C(=O)C(C)c1cccc(Oc2ccccc2)c1)C(=O)N1CC[C@H](O)C1 (single isomer, unassigned; diastereomer 2) | 36.3 µM | – | – |

The remaining lines, values ahead:

| IC50 ([1]; read-out: IC50) | IC50 [2] | IC50 [1] | SMILES |
| --- | --- | --- | --- |
| 8.6 µM | 14.3 µM | – | CCCCCCCCC(=O)CC(=O)c1ccc[nH]1 |
| 214 µM | – | – | CC(C(=O)c1ccccc1)C(=O)c1ccc[nH]1 (stereo not drawn) |
| – | – | Not Active | CCC(=O)CC(=O)c1ccc[nH]1 |
| 6.82 µM | – | – | CC(C(=O)N1C=CCC1)c1cccc(Oc2ccccc2)c1 (stereo not drawn) |
| 4.4 µM | 16.4 µM | – | CC(C(=O)C(C)c1cccc(Oc2ccccc2)c1)C(=O)N1C=CCC1 (single isomer, unassigned; diastereomer 2) |
